# Experimental data as given in publication PMC3880591 (Journal of medicinal chemistry, 2013).
# Like-named read-outs stand apart in the source and are kept apart here.
# Experiments:
# [1] = target: T1, human KOR (Homo sapiens, UniProt P41145); settings: cited from earlier work
# [2] = tested on: Male Sprague Dawley rats; test: Intracranial self-stimulation; type: in vivo, rat; settings: i.p., measured for 1 hr; for Effect on ICSS thresholds: butorphan 0.25-4.0 mg/kg, 8 1.0-30.0 mg/kg
# Procedure, shortened: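 Rats carried monopolar electrodes in the medial forebrain bundle (lateral hypothalamus). They were trained on FR1 at 141 Hz (500 ms trains) by the rate-frequency method until thresholds were stable (±10%, 4 days); N=6 per cohort. Baseline was the mean of the last two of three 15-min functions. Ascending i.p. doses were given in 20% DMSO/water or 0.9% saline, then four 15-min trials. Output was percent of baseline, by two-way repeated-measures ANOVA with Tukey.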
# [3] = target: T1, human KOR; settings: from [35S]GTPγS stimulation and inhibition data; cited from earlier work
# [4] = tested on: mice; settings: cited from earlier work
# [5] = tested on: rats; settings: ref 10b; cited from earlier work
# [6] = tested on: morphine dependent monkeys; settings: more potent (in contrast to cyclorphan); cited from earlier work
# [7] = target: T2, human MOR (Homo sapiens, UniProt P35372); settings: from [35S]GTPγS stimulation and inhibition data; cited from earlier work
# T2 sequence (P35372 whole entry): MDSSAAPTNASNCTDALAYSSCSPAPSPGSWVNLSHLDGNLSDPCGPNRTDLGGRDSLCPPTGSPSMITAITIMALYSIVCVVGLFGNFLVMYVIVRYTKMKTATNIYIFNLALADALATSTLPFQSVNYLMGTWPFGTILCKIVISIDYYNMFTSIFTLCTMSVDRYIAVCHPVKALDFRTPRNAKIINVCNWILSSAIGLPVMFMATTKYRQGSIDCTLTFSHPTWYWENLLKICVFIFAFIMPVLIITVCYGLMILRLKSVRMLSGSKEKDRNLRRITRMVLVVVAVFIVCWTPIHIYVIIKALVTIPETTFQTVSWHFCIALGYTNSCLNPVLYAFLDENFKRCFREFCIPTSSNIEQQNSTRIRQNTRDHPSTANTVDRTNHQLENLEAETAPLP
# [8] = target: T2, human MOR; test: Stimulation/inhibition of [35S]GTPγS binding mediated by the MOR; type: biochemical; settings: from [35S]GTPγS stimulation and inhibition data
# Procedure, shortened: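 Membranes from CHO cells stably expressing human MOR (7.5 μg protein/tube) were incubated 60 min at 30 °C with 12 test compound concentrations in 50 mM Tris–HCl, 3 mM MgCl2, 100 mM NaCl, 0.2 mM EGTA, pH 7.4, plus 3 μM GDP and 80 pmol [35S]GTPγS. Antagonist mode used 200 nM DAMGO. Nonspecific binding was defined with 10 μM GTPγS. Filter-bound counts were given as % stimulation over basal; at least three experiments in triplicate.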
# [9] = target: T1, human KOR; test: Stimulation/inhibition of [35S]GTPγS binding mediated by the KOR; type: biochemical; settings: from [35S]GTPγS stimulation and inhibition data
# Procedure, shortened: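 CHO membranes stably expressing human KOR (15 μg protein/tube) were incubated 60 min at 30 °C with 12 concentrations of test compound in 50 mM Tris–HCl, 3 mM MgCl2, 100 mM NaCl, 0.2 mM EGTA, pH 7.4, with 3 μM GDP and […] [35S]GTPγS. Antagonism was tested against 30 nM U50,488. Nonspecific binding used 10 μM GTPγS. After filtration and counting, results were expressed as % stimulation over basal; ≥3 experiments, triplicate.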
# [10] = tested on: rhesus monkeys; settings: cited from earlier work
# T1 sequence (P41145 whole entry): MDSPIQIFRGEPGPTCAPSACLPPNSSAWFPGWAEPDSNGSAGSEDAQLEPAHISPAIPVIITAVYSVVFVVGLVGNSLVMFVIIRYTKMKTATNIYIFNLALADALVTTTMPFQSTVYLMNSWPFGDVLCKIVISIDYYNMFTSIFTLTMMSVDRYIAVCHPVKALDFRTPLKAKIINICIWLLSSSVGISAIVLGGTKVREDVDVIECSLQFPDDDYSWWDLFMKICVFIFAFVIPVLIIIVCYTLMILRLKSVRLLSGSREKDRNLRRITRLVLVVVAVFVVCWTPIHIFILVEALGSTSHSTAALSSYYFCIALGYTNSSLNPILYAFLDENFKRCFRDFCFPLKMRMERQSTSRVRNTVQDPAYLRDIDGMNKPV
smiles,measurement,setting,value
Nc1nc2c(s1)C[C@H]1[C@H]3Cc4ccc(O)cc4[C@@]1(CCN3CC1CC1)C2 [Compound 8],Ki,"[1]; read-out: Ki [3H]U69,593 (κ), CHO membranes, human KOR, ± SEM",0.072 ± 0.0039 nM
same,Effect on ICSS thresholds,[2],no significant effect
same,Pharmacological properties at the KOR (agonist/antagonist),[3],both agonist and antagonist properties
CCNc1nc2cc3c(cc2s1)C[C@@H]1[C@@H]2CCCC[C@]32CCN1CC1CC1 [Compound 1c],Effect on morphine sensitization,[4],inhibited morphine sensitization
Oc1ccc2c(c1)[C@@]13CCCC[C@H]1[C@@H](C2)N(CC1CCC1)CC3 [Butorphan],Antinociception in the warm-water tail flick test,[5],full antinociception
same,Effect on maximum rates of responding,[2]; 4.0 mg/kg,significantly decreased rates of responding
same,Effect on ICSS thresholds,[2],no significant effect
same,Potency in suppressing abstinence,[6],40 times
COc1ccc2c(c1)[C@]13CCN(CC4CC4)[C@H](C2)[C@@H]1Cc1sc(N)nc1C3 [Compound 7],Selectivity δ/κ,[1]; ratio of Ki values,7
same,Pharmacological properties at the MOR (agonist/antagonist),[7],agonist and antagonist properties
same,Pharmacological properties at the KOR (agonist/antagonist),[3],full agonists
"CNc1nc2c(s1)C[C@H]1[C@H]3Cc4ccc(OC)cc4[C@@]1(CCN3CC1CC1)C2 [Compound 11, 6,7-(2-N-Methyl)aminothiazolo-N-cyclopropylmethyl-3-methoxymorphinan]",Pharmacological properties at the MOR (agonist/antagonist),[8],agonist and antagonist properties
same,Pharmacological properties at the KOR (agonist/antagonist),[9],full agonists
Oc1ccc2c(c1)[C@@]13CCCC[C@H]1[C@@H](C2)N(CC1CC1)CC3 [Cyclorphan],Antinociception in the warm-water tail flick test,[5],partial effect
same,Effect on cocaine self-administration,[10],reduced cocaine self-administration
"COc1ccc2c(c1)[C@]13CCN(CC4CC4)[C@H](C2)[C@@H]1Cc1sc(NC(C)=O)nc1C3 [Compound 10, 6,7-(2-N-Acetyl)aminothiazolo-N-cyclopropylmethyl-3-methoxymorphinan]",Pharmacological properties at the MOR (agonist/antagonist),[8],agonist and antagonist properties
same,Pharmacological properties at the KOR (agonist/antagonist),[9],full agonists
